Test results reported in ChEMBL document CHEMBL2380295, “Structure-activity studies on the side chain of a simplified analog of aplysiatoxin (aplog-1) with anti-proliferative activity” (Bioorg Med Chem, 2013).

Key:
[1] = Cytotoxicity against human Raji cells assessed as cell viability at 10^-6 M; format: cell-based; details: read-out: Activity
[2] = Cytotoxicity against human Raji cells assessed as cell viability at 10^-7 M; format: cell-based; details: read-out: Activity
Human gammaherpesvirus 4 [3] = assay: Induction of EBV-early antigen expressed in human Raji cells at 10^-6 M after 48 hrs by immunofluorescence assay relative to control; format: organism-based; details: human gammaherpesvirus 4, raji, 1 µM
Procedure, shortened: (§1)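 Raji B-lymphoblastoid cells (5 × 10^5/mL) in RPMI 1640 with 10% FBS, with 4 mM sodium n-butyrate as synergist and test compound at 10^-7 or 10^-6 M (final DMSO 0.4%). Incubated 48 h at 37 °C under 5% CO2. Smears were stained by indirect immunofluorescence using NPC patient serum and FITC anti-human IgG. At least 500 cells counted; % EA-positive recorded; n = 3, SEM.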

Human gammaherpesvirus 4 [4] = assay: Induction of EBV-early antigen expressed in human Raji cells at 10^-7 M after 48 hrs by immunofluorescence assay relative to control; format: organism-based; details: human gammaherpesvirus 4, raji, 0.1 µM; procedure, shortened: as §1
PC-3 = assay: Growth inhibition of human PC3 cells after 48 hrs by sulforhodamine B assay; format: functional; details: PC-3, 48 h
Procedure, shortened: (§2)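 Yamori 39-line human cancer panel, NCI method with modifications. Cells plated in RPMI 1640 plus 5% FBS, attached overnight, then exposed 48 h to compound at 10^-8, 10^-7, 10^-6, 10^-5 and 10^-4 M. Sulforhodamine B staining read at 525 nm; % growth = 100[(T−T0)/(C−T0)] from duplicate-point averages, with T0 the time-zero absorbance. GI50 is the concentration giving 50.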

DU-145 = assay: Growth inhibition of human DU145 cells after 48 hrs by sulforhodamine B assay; format: functional; details: DU-145, 48 h; procedure, shortened: as §2
MKN-74 = assay: Growth inhibition of human MKN74 cells after 48 hrs by sulforhodamine B assay; format: functional; details: MKN-74, 48 h; procedure, shortened: as §2
MKN-28 = assay: Growth inhibition of human MKN28 cells after 48 hrs by sulforhodamine B assay; format: functional; details: MKN-28, 48 h; procedure, shortened: as §2
MKN-45 = assay: Growth inhibition of human MKN45 cells after 48 hrs by sulforhodamine B assay; format: functional; details: MKN-45, 48 h; procedure, shortened: as §2
MKN-7 = assay: Growth inhibition of human MKN7 cells after 48 hrs by sulforhodamine B assay; format: functional; details: MKN-7, 48 h; procedure, shortened: as §2
St-4 = assay: Growth inhibition of human St-4 cells after 48 hrs by sulforhodamine B assay; format: functional; details: St-4, 48 h; procedure, shortened: as §2
[5] = Growth inhibition of human MKN1 cells after 48 hrs by sulforhodamine B assay; format: functional; details: MKN-1, 48 h; procedure, shortened: as §2
[6] = Growth inhibition of human RXF631L cells after 48 hrs by sulforhodamine B assay; format: functional; details: RXF 631, 48 h; procedure, shortened: as §2
ACHN = assay: Growth inhibition of human ACHN cells after 48 hrs by sulforhodamine B assay; format: functional; procedure, shortened: as §2
OVCAR-8 = assay: Growth inhibition of human OVCAR8 cells after 48 hrs by sulforhodamine B assay; format: functional; details: OVCAR-8, 48 h; procedure, shortened: as §2
SK-OV-3 = assay: Growth inhibition of human SKOV3 cells after 48 hrs by sulforhodamine B assay; format: functional; details: SK-OV-3, 48 h; procedure, shortened: as §2
OVCAR-5 = assay: Growth inhibition of human OVCAR5 cells after 48 hrs by sulforhodamine B assay; format: functional; details: OVCAR-5, 48 h; procedure, shortened: as §2
OVCAR-3 = assay: Growth inhibition of human OVCAR3 cells after 48 hrs by sulforhodamine B assay; format: functional; details: OVCAR-3, 48 h; procedure, shortened: as §2
OVCAR-4 = assay: Growth inhibition of human OVCAR4 cells after 48 hrs by sulforhodamine B assay; format: functional; details: OVCAR-4, 48 h; procedure, shortened: as §2
DMS-114 = assay: Growth inhibition of human DMS114 cells after 48 hrs by sulforhodamine B assay; format: functional; details: DMS-114, 48 h; procedure, shortened: as §2
LOX IMVI = assay: Growth inhibition of human LOXIMVI cells after 48 hrs by sulforhodamine B assay; format: functional; procedure, shortened: as §2
A549 = assay: Growth inhibition of human A549 cells after 48 hrs by sulforhodamine B assay; format: functional; details: A549, 48 h; procedure, shortened: as §2
DMS-273 = assay: Growth inhibition of human DMS273 cells after 48 hrs by sulforhodamine B assay; format: functional; details: DMS-273, 48 h; procedure, shortened: as §2
NCI-H460 = assay: Growth inhibition of human NCI-H460 cells after 48 hrs by sulforhodamine B assay; format: functional; details: NCI-H460, 48 h; procedure, shortened: as §2
NCI-H226 = assay: Growth inhibition of human NCI-H226 cells after 48 hrs by sulforhodamine B assay; format: functional; details: NCI-H226, 48 h; procedure, shortened: as §2
NCI-H522 = assay: Growth inhibition of human NCI-H522 cells after 48 hrs by sulforhodamine B assay; format: functional; details: NCI-H522, 48 h; procedure, shortened: as §2
HCT-116 = assay: Growth inhibition of human HCT116 cells after 48 hrs by sulforhodamine B assay; format: functional; details: HCT-116, 48 h; procedure, shortened: as §2
NCI-H23 = assay: Growth inhibition of human NCI-H23 cells after 48 hrs by sulforhodamine B assay; format: functional; details: NCI-H23, 48 h; procedure, shortened: as §2
HCT-15 = assay: Growth inhibition of human HCT15 cells after 48 hrs by sulforhodamine B assay; format: functional; details: HCT-15, 48 h; procedure, shortened: as §2
KM12 = assay: Growth inhibition of human KM12 cells after 48 hrs by sulforhodamine B assay; format: functional; details: KM12, 48 h; procedure, shortened: as §2
HT-29 = assay: Growth inhibition of human HT-29 cells after 48 hrs by sulforhodamine B assay; format: functional; details: HT-29, 48 h; procedure, shortened: as §2
SNB-78 = assay: Growth inhibition of human SNB78 cells after 48 hrs by sulforhodamine B assay; format: functional; details: SNB-78, 48 h; procedure, shortened: as §2
[7] = Growth inhibition of human HCC2998 cells after 48 hrs by sulforhodamine B assay; format: functional; details: HCC 2998, 48 h; procedure, shortened: as §2
SF-539 = assay: Growth inhibition of human SF539 cells after 48 hrs by sulforhodamine B assay; format: functional; details: SF-539, 48 h; procedure, shortened: as §2
SNB-75 = assay: Growth inhibition of human SNB75 cells after 48 hrs by sulforhodamine B assay; format: functional; details: SNB-75, 48 h; procedure, shortened: as §2
SF-295 = assay: Growth inhibition of human SF295 cells after 48 hrs by sulforhodamine B assay; format: functional; details: SF-295, 48 h; procedure, shortened: as §2
U-251 = assay: Growth inhibition of human U251 cells after 48 hrs by sulforhodamine B assay; format: functional; details: U-251, 48 h; procedure, shortened: as §2
SF-268 = assay: Growth inhibition of human SF268 cells after 48 hrs by sulforhodamine B assay; format: functional; details: SF-268, 48 h; procedure, shortened: as §2
MCF7 = assay: Growth inhibition of human MCF7 cells after 48 hrs by sulforhodamine B assay; format: functional; details: MCF7, 48 h; procedure, shortened: as §2
MDA-MB-231 = assay: Growth inhibition of human MDA-MB-231 cells after 48 hrs by sulforhodamine B assay; format: functional; details: MDA-MB-231, 48 h; procedure, shortened: as §2
[8] = Growth inhibition of human BSY1 cells after 48 hrs by sulforhodamine B assay; format: functional; details: BSY-1, 48 h; procedure, shortened: as §2
[9] = Growth inhibition of human HBC5 cells after 48 hrs by sulforhodamine B assay; format: functional; details: HBC5, 48 h; procedure, shortened: as §2
[10] = Growth inhibition of human HBC4 cells after 48 hrs by sulforhodamine B assay; format: functional; details: HBC4, 48 h; procedure, shortened: as §2
[11] = Octanol-water partition coefficient, log P of the compound by HPLC analysis; format: physicochemical
Procedure, shortened: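 log P was estimated from HPLC retention, with column dead time measured using unretained formamide.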

[12] = target: T1, Protein kinase C delta type (Homo sapiens, UniProt Q05655); assay: Inhibition of [3H]PDBu binding to PKCdelta-C1A domain peptide (unknown origin)
Procedure, shortened: (§3)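 Competitive [3H]PDBu binding used 14 or 40 nM PKCδ C1 peptide and 20 nM [3H]PDBu (19.6 Ci/mmol), in 50 mM Tris-maleate (pH 7.4 at 4 °C) with 50 µg/mL phosphatidylserine, 3 mg/mL bovine γ-globulin and varied inhibitor concentrations. IC50 was taken as 50% inhibition of specific binding. Ki was derived by the Sharkey–Blumberg method.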

[13] = target: T1, Protein kinase C delta type; assay: Inhibition of [3H]PDBu binding to PKCdelta-C1B domain peptide (unknown origin); procedure, shortened: as §3

T1 sequence (Q05655 whole entry, the tested form may be a part): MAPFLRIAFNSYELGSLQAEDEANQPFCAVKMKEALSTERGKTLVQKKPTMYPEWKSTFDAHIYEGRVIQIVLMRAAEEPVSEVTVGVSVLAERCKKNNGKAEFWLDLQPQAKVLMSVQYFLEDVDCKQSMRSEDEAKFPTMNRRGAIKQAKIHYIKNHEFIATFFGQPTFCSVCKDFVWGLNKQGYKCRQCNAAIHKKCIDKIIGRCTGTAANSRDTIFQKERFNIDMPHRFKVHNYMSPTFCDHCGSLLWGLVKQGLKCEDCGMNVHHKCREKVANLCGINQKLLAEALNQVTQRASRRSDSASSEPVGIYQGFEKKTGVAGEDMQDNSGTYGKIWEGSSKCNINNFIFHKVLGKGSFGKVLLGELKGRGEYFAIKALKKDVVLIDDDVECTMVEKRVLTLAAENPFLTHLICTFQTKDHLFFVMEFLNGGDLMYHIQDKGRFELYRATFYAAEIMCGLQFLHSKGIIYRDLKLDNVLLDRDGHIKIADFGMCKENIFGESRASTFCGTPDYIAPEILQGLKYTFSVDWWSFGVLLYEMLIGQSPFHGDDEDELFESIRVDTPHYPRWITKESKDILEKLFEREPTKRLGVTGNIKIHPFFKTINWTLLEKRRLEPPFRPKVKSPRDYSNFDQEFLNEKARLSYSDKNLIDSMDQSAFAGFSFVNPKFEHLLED

CC1(C)CC[C@@H]2CC(=O)O[C@@H](CO)CC(=O)O[C@@H]3C[C@@H](CCCCc4c(Br)cc(Br)c(O)c4Br)O[C@@]1(C3)O2
viability at 1 µM [1]: 40% | viability at 0.1 µM [2]: 40% | Activity (Human gammaherpesvirus 4 [3]): 1.9% | Activity (Human gammaherpesvirus 4 [4]): 1.9% | GI50 (PC-3): 13.2 µM | GI50 (DU-145): 17 µM | GI50 (MKN-74): 21.9 µM | GI50 (MKN-28): 18.2 µM | GI50 (MKN-45): 11.5 µM | GI50 (MKN-7): 20.9 µM | GI50 (St-4): 3.09 µM | GI50 [5]: 14.8 µM | GI50 [6]: 21.9 µM | GI50 (ACHN): 16.2 µM | GI50 (OVCAR-8): 17.4 µM | GI50 (SK-OV-3): 32.4 µM | GI50 (OVCAR-5): 18.6 µM | GI50 (OVCAR-3): 15.5 µM | GI50 (OVCAR-4): 20.9 µM | GI50 (DMS-114): 25.7 µM | GI50 (LOX IMVI): 11.7 µM | GI50 (A549): 12.6 µM | GI50 (DMS-273): 18.2 µM | GI50 (NCI-H460): 3.24 µM | GI50 (NCI-H226): 16.2 µM | GI50 (NCI-H522): 20.4 µM | GI50 (HCT-116): 17.8 µM | GI50 (NCI-H23): 14.1 µM | GI50 (HCT-15): 18.2 µM | GI50 (KM12): 16.6 µM | GI50 (HT-29): 16.6 µM | GI50 (SNB-78): 47.9 µM | GI50 [7]: 7.59 µM | GI50 (SF-539): 13.5 µM | GI50 (SNB-75): 26.3 µM | GI50 (SF-295): 13.2 µM | GI50 (U-251): 16.2 µM | GI50 (SF-268): 20.9 µM | GI50 (MCF7): 19.5 µM | GI50 (MDA-MB-231): 12 µM | GI50 [8]: 21.4 µM | GI50 [9]: 22.9 µM | GI50 [10]: 0.871 µM | logP [11]: 5.5 | Ki [12]: 0.079 µM | Ki [13]: 0.0069 µM

CC1(C)CC[C@@H]2CC(=O)O[C@@H](CO)CC(=O)O[C@@H]3C[C@@H](CCCCc4cc(O)ccc4I)O[C@@]1(C3)O2
viability at 1 µM [1]: 50% | viability at 0.1 µM [2]: 50% | Activity (Human gammaherpesvirus 4 [3]): 1.4% | Activity (Human gammaherpesvirus 4 [4]): 1.3% | GI50 (PC-3): 4.68 µM | GI50 (DU-145): 12.9 µM | GI50 (MKN-74): 11.7 µM | GI50 (MKN-28): 0.813 µM | GI50 (MKN-45): 12 µM | GI50 (MKN-7): 11.5 µM | GI50 (St-4): 0.427 µM | GI50 [5]: 10.7 µM | GI50 [6]: 12.9 µM | GI50 (ACHN): 10.7 µM | GI50 (OVCAR-8): 16.2 µM | GI50 (SK-OV-3): 15.8 µM | GI50 (OVCAR-5): 5.13 µM | GI50 (OVCAR-3): 5.89 µM | GI50 (OVCAR-4): 13.8 µM | GI50 (DMS-114): 11 µM | GI50 (LOX IMVI): 2 µM | GI50 (A549): 4.07 µM | GI50 (DMS-273): 0.251 µM | GI50 (NCI-H460): 10.5 µM | GI50 (NCI-H226): 12.6 µM | GI50 (NCI-H522): 11.7 µM | GI50 (HCT-116): 10.5 µM | GI50 (NCI-H23): 7.94 µM | GI50 (HCT-15): 15.1 µM | GI50 (KM12): 10.5 µM | GI50 (HT-29): 13.8 µM | GI50 (SNB-78): 15.1 µM | GI50 [7]: 0.891 µM | GI50 (SF-539): 11 µM | GI50 (SNB-75): 10.5 µM | GI50 (SF-295): 6.31 µM | GI50 (U-251): 12.9 µM | GI50 (SF-268): 13.8 µM | GI50 (MCF7): 13.8 µM | GI50 (MDA-MB-231): 1.55 µM | GI50 [8]: 9.77 µM | GI50 [9]: 15.8 µM | GI50 [10]: 0.158 µM | logP [11]: 4.2 | Ki [12]: 0.11 µM | Ki [13]: 0.0046 µM
